We go through 19 compounds from ChEMBL document CHEMBL4422657, “Amino acid based prodrugs of a fosmidomycin surrogate as antimalarial and antitubercular agents” (Bioorg Med Chem, 2019).

Data set [1] concerns Mycobacterium tuberculosis. In words: Antitubercular activity against Mycobacterium tuberculosis H37Rv ATCC 27294 after 1 to 2 weeks. The format is functional.
Data set [2] concerns Plasmodium berghei. In words: Antimalarial activity against Plasmodium berghei ANKA infected in Swiss mouse assessed as suppression of parasitaemia at 50 mg/kg, ip administered once daily for […] measured on 4 days post infection by flow cytometry relative to control. The class given is functional.
Data set [3] deals with Plasmodium berghei. Nature of the data set: Antimalarial activity against Plasmodium berghei ANKA infected in Swiss mouse assessed as parasitaemia at 50 mg/kg, ip administered once daily for 5 days measured on 7 days post infection by flow cytometry (reference value: 19%). The class given is functional. In a few lines:
(§1)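 Mice infected with P. berghei GFP ANKA strain were dosed intraperitoneally once daily for 5 consecutive days, at 50 mg/kg for test compounds or 10 mg/kg for chloroquine as the reference. Parasitemia was measured in surviving animals on days 4, 7, 11 and 14 post infection by flow cytometry, using 10 μL blood in 2000 μL PBS. Percent reduction was calculated against vehicle-treated infected controls.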

Data set [4] has as its system Plasmodium berghei. In words: Antimalarial activity against Plasmodium berghei ANKA infected in Swiss mouse assessed as parasitaemia at 50 mg/kg, ip administered once daily for 5 days measured on 4 days post infection by flow cytometry (reference value: 17.1%). The format is functional. In a few lines: as §1
Data set [5] relates to Plasmodium berghei. In words: Antimalarial activity against Plasmodium berghei ANKA infected in Swiss mouse assessed as parasitaemia at 50 mg/kg, ip administered once daily for 5 days measured on 11 days post infection by flow cytometry (reference value: 44%). The class given is functional. A digest of the protocol:
as §1

The test system of data set [6] is Plasmodium berghei. Nature of the data set: Antimalarial activity against Plasmodium berghei ANKA infected in Swiss mouse assessed as parasitaemia at 50 mg/kg, ip administered once daily for 5 days measured on 14 days post infection by flow cytometry (reference value: 64.6%). The format is functional.
Data set [7] has as its system Plasmodium berghei. In words: Antimalarial activity against Plasmodium berghei ANKA infected in Swiss mouse assessed as mean survival days at 50 mg/kg, ip administered once daily for 5 days (reference value: 11.2 day). The class given is functional.
A short description of data set [8]: Toxicity in Swiss mouse infected with Plasmodium berghei ANKA assessed as change in body weight at 50 mg/kg, ip administered once daily for 5 days measured on 4 days post infection (reference value: 100%). The format is organism-based. To be noted: in vivo, 96 h.
Data set [9] in a line: Toxicity in Swiss mouse infected with Plasmodium berghei ANKA assessed as change in body weight at 50 mg/kg, ip administered once daily for 5 days measured on 7 days post infection (reference value: 89%). The class given is organism-based. To be noted: in vivo, 168 h.
Data set [10] in a line: Toxicity in Swiss mouse infected with Plasmodium berghei ANKA assessed as change in body weight at 50 mg/kg, ip administered once daily for 5 days measured on 11 days post infection (reference value: 81%). The following applies: in vivo, 264 h. The format is organism-based.
The nature of data set [11]: Toxicity in Swiss mouse infected with Plasmodium berghei ANKA assessed as change in body weight at 50 mg/kg, ip administered once daily for 5 days measured on 14 days post infection (reference value: 75%). The class given is organism-based. To be noted: in vivo, 336 h.
In the next data set the test system is Plasmodium falciparum. Nature of the data set: Antiplasmodial activity against chloroquine-resistant Plasmodium falciparum K1 infected in human erythrocytes measured after 72 hrs Malstat/NBT reagent based assay. The class given is functional, organism-based. To be noted: K1, 72 h. A digest of the protocol: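 Infected human red blood cells (1% parasitaemia, 2% haematocrit) incubated 72 h with compound, then frozen at -20 °C. Growth read by Malstat: haemolysate with Malstat reagent 15 min RT, then NBT/PES 2 h RT in dark, absorbance at 655 nm. Chloroquine positive control. IC50 reported.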

Data set [12] relates to Mycobacterium tuberculosis. Nature of the data set: Antitubercular activity against Mycobacterium tuberculosis H37Rv after 7 days by Resazurin microtitre assay. The class given is functional. The following applies: 168 h. In a few lines:
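Resazurin microtiter assay with M. tuberculosis H37Rv in Middlebrook 7H9 + 10% OADC + 0.5% glycerol + 0.1% casitone. Two-fold dilutions, final 50 to 3.12 µM. Inoculum from LJ subculture at McFarland 1, diluted 1:10. 7 days at 37 °C, normal atmosphere, then resazurin overnight. MIC is the lowest concentration preventing the blue-to-pink change, read visually.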

Another data set has as its system MRC5. Nature of the data set: Cytotoxicity against human MRC5 cells after 24 hrs by resazurin dye based assay. The format is cell-based. The following applies: MRC5, 24 h. In a few lines: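 MRC-5 human lung fibroblasts were grown in DMEM with 10% heat-inactivated FCS at 37 °C, 5% CO2. Cells were seeded at 4 x 10^4 per well and allowed to recover for at least 24 h, then exposed for 24 h to a two-fold dilution series (128 to 0.5 µM final). Cells were PBS-washed and incubated with resazurin for 3 h, and fluorescence was read at 560/590 nm. Tamoxifen served as positive control.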

Data set [13] relates to Plasmodium berghei. Nature of the data set: Antimalarial activity against Plasmodium berghei ANKA infected in Swiss mouse assessed as suppression of parasitaemia at 10 mg/kg, ip administered once daily for 5 days measured on 4 days post infection by flow cytometry relative to control. The class given is functional. In a few lines:
as §1

The subject of data set [14] is Plasmodium berghei. In words: Antimalarial activity against Plasmodium berghei ANKA infected in Swiss mouse assessed as parasitaemia at 10 mg/kg, ip administered once daily for 5 days measured on 4 days post infection by flow cytometry (reference value: 17.1%). The format is functional. In a few lines:
as §1

Data set [15] concerns Plasmodium berghei. Nature of the data set: Antimalarial activity against Plasmodium berghei ANKA infected in Swiss mouse assessed as parasitaemia at 10 mg/kg, ip administered once daily for 5 days measured on 7 days post infection by flow cytometry (reference value: 19%). The class given is functional. In a few lines:
as §1

The test system of data set [16] is Plasmodium berghei. Nature of the data set: Antimalarial activity against Plasmodium berghei ANKA infected in Swiss mouse assessed as parasitaemia at 10 mg/kg, ip administered once daily for 5 days measured on 11 days post infection by flow cytometry (reference value: 44%). The format is functional. A digest of the protocol:
as §1

For data set [17], the system named is Plasmodium berghei. Nature of the data set: Antimalarial activity against Plasmodium berghei ANKA infected in Swiss mouse assessed as mean survival days at 10 mg/kg, ip administered once daily for 5 days (reference value: 11.2 day). The class given is functional.
The nature of data set [18]: Toxicity in Swiss mouse infected with Plasmodium berghei ANKA assessed as change in body weight at 10 mg/kg, ip administered once daily for 5 days measured on 4 days post infection (reference value: 100%). The class given is organism-based. To be noted: in vivo, 96 h.
A short description of data set [19]: Toxicity in Swiss mouse infected with Plasmodium berghei ANKA assessed as change in body weight at 10 mg/kg, ip administered once daily for 5 days measured on 7 days post infection (reference value: 89%). To be noted: in vivo, 168 h. The class given is organism-based.
Data set [20] in a line: Toxicity in Swiss mouse infected with Plasmodium berghei ANKA assessed as change in body weight at 10 mg/kg, ip administered once daily for 5 days measured on 11 days post infection (reference value: 81%). The format is organism-based. The following applies: in vivo, 264 h.

≈ marks a conversion by molar mass, not a printed value.

In turn, `CC(=O)N(CCCP(=O)(OCOC(=O)OC(C)(C)C)OCOC(=O)OC(C)(C)C)OCc1ccc(-c2ccccc2)cc1` gave a minimum inhibitory concentration (MIC) in data set [1] of 5.3 to 21 µM (≈ 3.31 to 13.1 µg/mL).
Take `CC(C)OC(=O)OCOP(=O)(CCCC(=O)N(C)O)OCOC(=O)OC(C)C`: the Activity in the data set with Plasmodium berghei [2] was 99%; in the data set with Plasmodium berghei [3] it was 0.04%; with Plasmodium berghei [4], 0.2%; in the data set with Plasmodium berghei [5], 3.7%; with Plasmodium berghei [6] it was 16.4%; in data set [8], 104%. Moreover, the Activity in [9] came to 105%; in data set [10] it was 105%; in data set [11], 100%. Besides, the MSD in the data set with Plasmodium berghei [7] is 15.3 days.
As for `CC(C)C[C@H](NP(=O)(CCCC(=O)N(C)O)N[C@@H](CC(C)C)C(=O)OC(C)C)C(=O)OC(C)C`, the concentration for half-maximal inhibition (IC50) in the data set with Plasmodium falciparum was 4.97 µM; with MRC5 it was greater than 64 µM. In data set [12], this compound returned an MIC greater than 50 µM.
Regarding `CCOC(=O)[C@H](CCCCN)NP(=O)(CCCC(=O)N(C)O)N[C@@H](CCCCN)C(=O)OCC`, the results for the IC50 in the data set with Plasmodium falciparum and in the data set with MRC5 were 0.96 µM and greater than 64 µM, respectively. Also, the MIC in [12] was greater than 50 µM. Also, the Activity with Plasmodium berghei [2] turned out to be 0.6%; in the data set on Plasmodium berghei [3], 30.1%; in the data set on Plasmodium berghei [4], 17.1%; in the data set with Plasmodium berghei [5], 34.7%; in data set [8], 99%; in [9], 79%. In addition, the Activity in [10] came out at 67%. Also, in the data set on Plasmodium berghei [7], the MSD was found to be 8.7 days.
With `CCOC(=O)[C@H](Cc1ccc(OP(=O)(CCCC(=O)N(C)O)Oc2ccc(C[C@H](NC(C)=O)C(=O)OCC)cc2)cc1)NC(C)=O`, the IC50 with Plasmodium falciparum was 0.31 µM; in the data set with MRC5, greater than 64 µM. In [12], this compound yielded an MIC greater than 50 µM. The Activity in the data set on Plasmodium berghei [2] is given as 82%; in the data set on Plasmodium berghei [3] it was 6.5%; in the data set with Plasmodium berghei [4], 3%; with Plasmodium berghei [5], 29.2%; with Plasmodium berghei [6], 32.6%; in [8], 102%. In addition, the Activity stood at 104% in data set [9], 86% in data set [10] and 69% in data set [11]. In addition, the MSD with Plasmodium berghei [7] turned out to be 12.7 days.
For `CCOC(=O)[C@@H](N)Cc1ccc(OP(=O)(CCCC(=O)N(C)O)Oc2ccc(C[C@H](N)C(=O)OCC)cc2)cc1`, the results for the IC50 with Plasmodium falciparum and with MRC5 were 0.23 µM and greater than 64 µM, respectively. In data set [12], this compound returned an MIC greater than 50 µM.
The matching figures for `CCOC(=O)[C@@H](NP(=O)(CCCC(=O)N(C)O)N[C@H](C(=O)OCC)[C@@H](C)CC)[C@@H](C)CC`: 2 µM, greater than 64 µM and greater than 50 µM.
As to `COC(=O)[C@H](CC(C)C)NP(=O)(CCCC(=O)N(C)O)N[C@@H](CC(C)C)C(=O)OC`, the values for the concentration for half-maximal inhibition (IC50) with Plasmodium falciparum and with MRC5 were 1.76 µM and greater than 64 µM, respectively. Further, the MIC in data set [12] is greater than 50 µM.
In the same order, the values of `CCOC(=O)[C@H](C)NP(=O)(CCCC(=O)N(C)O)N[C@@H](C)C(=O)OCC` are 5.06 µM, greater than 64 µM and 20 µM (≈ 7.91 µg/mL).
The matching figures for `CCOC(=O)[C@@H]1CCCN1P(=O)(CCCC(=O)N(C)O)N1CCC[C@H]1C(=O)OCC`: 10.2 µM, greater than 64 µM and greater than 50 µM.
The matching figures for `CC(C)C[C@H](NP(=O)(CCCC(=O)N(C)O)N[C@@H](CC(C)C)C(=O)OCc1ccccc1)C(=O)OCc1ccccc1`: 2.02 µM, 7.94 µM and greater than 50 µM.
As for `CCOC(=O)[C@H](Cc1ccccc1)NP(=O)(CCCC(=O)N(C)O)N[C@@H](Cc1ccccc1)C(=O)OCC`, the IC50 in the data set on Plasmodium falciparum was 4.71 µM; with MRC5, greater than 64 µM. In data set [12], this compound came in with an MIC greater than 50 µM.
In the same order, the values of `CCCCCOC(=O)[C@H](CC(C)C)NP(=O)(CCCC(=O)N(C)O)N[C@@H](CC(C)C)C(=O)OCCCCC` are 2.37 µM, 7.46 µM and greater than 50 µM.
Consider `CCOC(=O)[C@H](Cc1ccc(OP(=O)(Oc2ccc(C[C@H](NC(C)=O)C(=O)OCC)cc2)C(CCC(=O)N(C)O)c2ccc(Cl)c(Cl)c2)cc1)NC(C)=O` (stereo not given in full), for which the IC50 with Plasmodium falciparum was greater than 41.1 µM; with MRC5, 36.9 µM. The compound further showed a minimum inhibitory concentration (MIC) in data set [12] greater than 50 µM.
`CCN(CC)CCCC(C)Nc1ccnc2cc(Cl)ccc12` (stereo not given) [CHLOROQUINE]: the Activity is given as 98.6% in the data set on Plasmodium berghei [13]; 0.2% in the data set on Plasmodium berghei [14]; 0.6% in the data set with Plasmodium berghei [15]; 11.9% in the data set with Plasmodium berghei [16]; 99% in data set [18]; 101% in data set [19]. Besides, the Activity in [20] is reported as 101%. Further, in the data set with Plasmodium berghei [17], the MSD is 14 days.
As for `CCOC(=O)[C@H](C)NP(=O)(N[C@@H](C)C(=O)OCC)C(CCC(=O)N(C)O)c1ccc(Cl)c(Cl)c1` (stereo not given in full), the values for the IC50 with Plasmodium falciparum and in the data set with MRC5 were greater than 36.6 µM and greater than 64 µM, respectively. This compound also gave an MIC in data set [12] greater than 50 µM.
The matching figures for `CCOC(=O)[C@H](CC(C)C)NP(=O)(CCCC(=O)N(C)O)N[C@@H](CC(C)C)C(=O)OCC`: 3.91 µM, greater than 64 µM and 50 µM (≈ 24 µg/mL).
As to `CC(C)C[C@H](NP(=O)(CCCC(=O)N(C)O)N[C@@H](CC(C)C)C(=O)OC1CCCCC1)C(=O)OC1CCCCC1`, the values for the half-inhibitory concentration (IC50) in the data set with Plasmodium falciparum and with MRC5 were 4.56 µM and 7.65 µM, respectively. The same compound came in with an MIC in [12] greater than 50 µM.
Consider `CCOC(=O)[C@@H](NP(=O)(CCCC(=O)N(C)O)N[C@H](C(=O)OCC)C(C)C)C(C)C`, for which the IC50 in the data set with Plasmodium falciparum was 12.7 µM; in the data set on MRC5 it was greater than 64 µM. Moreover, in data set [12], the MIC was greater than 50 µM.
